Bioassay records from PubChem.
ROMK mod – human ROMK K+ channel modulation, primary screen; P48048; Tet-inducible ROMK, thallium flux fluorescence; actives lie on both sides; 2% of 130,000 active; B-score at 10 µM; AID 1918;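 active means signal ratio slope over the read window, or its plate-corrected B-score, at least 3 SD from the plate mean, either direction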;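 further: B-score of the F/F0 ratio slope over 7 to 12 s after thallium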
Target sequence (P48048 whole entry, looked up): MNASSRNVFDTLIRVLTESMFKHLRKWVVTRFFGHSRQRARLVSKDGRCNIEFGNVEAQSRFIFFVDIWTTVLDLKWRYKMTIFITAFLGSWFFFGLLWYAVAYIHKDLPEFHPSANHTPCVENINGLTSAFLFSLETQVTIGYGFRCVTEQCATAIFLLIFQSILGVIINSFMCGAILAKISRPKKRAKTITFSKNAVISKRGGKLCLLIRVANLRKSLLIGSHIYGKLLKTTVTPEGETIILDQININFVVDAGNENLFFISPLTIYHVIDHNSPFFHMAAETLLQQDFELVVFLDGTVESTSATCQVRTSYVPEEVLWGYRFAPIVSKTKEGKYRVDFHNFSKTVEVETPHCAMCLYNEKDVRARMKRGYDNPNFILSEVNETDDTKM
ABCG2 block – inhibitors of human ABCG2 transporter, ABCB1 counter-screen; IgMXP3 cells, JC-1 efflux, flow cytometry; inhibition, % at 6.6 µM; 0.1% of 190,000 active; AID 1325;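 active means inhibition above 80%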
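Test system: IgMXP3 (ABCG2) plus far-red-tagged CCRF-Adr (ABCB1) cells. Reagent: JC-1 dye as substrate. Timing: 10 min exposure at 25 °C with rotation, no wash. Measured by: flow cytometric JC-1 green MFI at 530 nm. Read-out: percent efflux inhibition, scaled nicardipine 100% to DMSO 0%. Control set: nicardipine and DMSO wells.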
sdo1 growth – sdo1-depleted yeast growth rescue | S. cerevisiae sdo1-depleted JHY4D growth rescue, OD600 30 h; stronger effect = higher value; pdr5 snq2 efflux-pump mutant strain | z-score at 10 µM | AID 817 | 0.21% of 140,000 active;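 active means z-score above 3 at both the 24 hr and the 30 hr optical density reads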
ABCB1 inh – inhibitors of human ABCB1 transporter, ABCG2 counter-screen; AID 1326; P08183; 0.067% of 190,000 active; CCRF-Adr cells, JC-1 efflux, flow cytometry; inhibition, % at 6.6 µM; in the data active means inhibition above about 40%;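 further: higher value means more JC-1 retained so stronger ABCB1 efflux block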
Autophagy mod – modulators of autophagy. MEF GFP-LC3 puncta imaging; test concentration mostly 10 µM. calls only at 10 µM (by protocol). 0.98% of 190,000 active;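 active means percentage of spot-positive cells more than 3 SD above its plate mean, without a fluorescence outlier flag or 80% toxicity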
Ins promoter up – MIN6 insulin promoter up-regulation; 0.3% of 190,000 active; AID 1625; MIN6 insulin promoter-GFP reporter, high-content imaging; stronger effect = higher value; z-score at 5 µM;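 active means z-score above 3 at 5 µM with at least 500 cells counted in the well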
sdo1 rescue conf – confirmation of growth rescue in SDO1-depleted yeast, bone marrow failure | OD recovery (concentration not given with the values) | AID 949 | S. cerevisiae JHY4D (SDO1-depleted) growth rescue, OD600, 30 h; stronger effect = higher value; efflux-deficient strain, SNQ2 and PDR5 mutated | 44% of 440 active | shares compounds with sdo1 growth;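 active means yeast growth recovered at 30 hours, either rising with dose fitted slope above 0.001 or with average optical density gain above 0.07, some results past the limit were not filed as active; inactive means growth falling with dose or no effect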
Numbers stand for hits; n = inactive; u = inconclusive; x = no result given; + = active, no number. A selection: hits, their analogues and other compounds. The true share with any hit is near 2.3%.

SMILES	ROMK mod	ABCG2 block	sdo1 growth	ABCB1 inh	Autophagy mod	Ins promoter up	sdo1 rescue conf
Fc1ccc2c(c1)C(c1ccncc1)=NNC(c1ccccc1)=N2	x	n	n	n	n	n	x
CCOC(=O)C1CCCN(C(=O)c2ccccc2SCCOC)C1 (stereo not drawn)	n	n	n	n	n	n	0.081
CCOc1ccc(Nc2nnc(SCc3nc4ccccc4c(=O)[nH]3)s2)cc1	x	x	x	x	x	n	x
CCN(CC)c1ccc(NC(=O)COC(=O)/C=C/c2nc3ccccc3s2)cc1	x	n	n	n	n	n	x
COc1cccc(C(=O)Nc2cccc(-c3nnc(-c4ccco4)o3)c2)c1	n	n	4.7	n	n	n	n
COc1ccc(NC(=O)COc2nc3ccccc3nc2N2CCOCC2)c(OC)c1	n	n	x	n	n	n	x
C=C(C)CNC(=S)Nc1cccc(S(=O)(=O)NC2=NCCC2)c1	n	n	x	n	n	n	x
Cc1ccc(C(=O)NCCCN2CCOCC2)o1	x	n	n	n	n	x	n
CN(C)c1ccc(/C=[N+](\[O-])C2N(c3ccccc3)C(=S)SC2(C)C)cc1 (stereo not drawn)	n	n	7.9	n	n	n	n
CC(=O)c1ccc(NC(=O)c2ccc(COc3ccccc3[N+](=O)[O-])o2)cc1	n	n	n	n	n	n	0.097
CC(c1ccccc1)C(Cc1nc2ccccc2[nH]1)c1nc2ccccc2[nH]1 (stereo not drawn)	n	n	x	n	n	n	x
O=C(CCCN1C(=O)C2CCCCN2C1=O)N1CCN(c2ccc([N+](=O)[O-])cc2)CC1 (stereo not drawn)	n	n	n	n	n	n	x
C#CCOCCOCCOCCNc1nc(N2CCN(C(=O)[C@H](CCC(=O)O)n3cc(C(N)CO)nn3)CC2)nc(N2CCN(C(=O)[C@H](CCC(=O)O)n3cc(C(N)CC(C)C)nn3)CC2)n1 (stereo partly drawn)	x	x	x	x	x	n	x
CC(C)(C)c1[nH]nc2c1C(c1ccsc1)C(C#N)=C(N)O2 (stereo not drawn)	n	n	x	n	n	n	x
COC(=O)c1cccc(-c2ccc(C(c3c(C)[nH][nH]c3=O)c3c(C)[nH][nH]c3=O)o2)c1	n	n	x	n	n	n	x
C=CCOC(=O)Nc1c(C(=O)OC)[nH]c2ccccc12	n	n	3.87	n	n	n	n
COc1ccc(-[n+]2c(C)cc(/C=C3\Sc4ccccc4N3C)cc2C)cc1	x	n	x	n	u	u	x
COc1ccc(C(=O)N=c2nc3ccccn3s2)cc1	n	n	n	n	n	n	0.085
COc1cc(OC)c(-c2c3cc(O)c(=O)cc-3oc3cc(O)c(O)cc23)cc1OC	x	n	3.8	n	n	x	n
CC(=O)N/C(=C\c1ccc(F)cc1)C(=O)OC(C)C	x	n	3.35	n	n	n	0.098
NC(=O)CCn1nc(-c2ccc(Cl)cc2)c2ccccc2c1=O	x	n	4.26	n	n	n	0.0766
CC1(C)NC(=O)N(CC(O)CN2C(=O)NC(C)(C)C2=O)C1=O	n	n	9.05	n	n	n	0.133
CCCCSC(=S)NC1CCS(=O)(=O)C1 (stereo not drawn)	n	n	n	n	n	n	x
CC(=O)/C(N=Nc1nc2c([nH]1)c(=O)n(C)c(=O)n2C)=C(\C)O	x	x	x	x	x	n	x
COc1ccc(-c2nc3nc(C)cc(C)n3n2)cc1	n	n	13	n	n	n	n
SMILES	ROMK mod	ABCG2 block	sdo1 growth	ABCB1 inh	Autophagy mod	Ins promoter up	sdo1 rescue conf
CCCCCCCC#Cc1ccccc1/C=N/S(=O)c1ccc(C)cc1 (stereo not drawn)	n	n	13.4	n	n	n	n
COc1cccc(CNC(=O)C2CCCN(S(=O)(=O)c3cccc4nonc34)C2)c1 (stereo not drawn)	n	n	n	n	n	n	0.0864
NC(=O)C1(C(N)=O)OC1c1ccccc1 (stereo not drawn)	x	x	x	x	x	n	x
COc1ccc(CC(NC(C)=O)C(=O)NC2CCN(S(=O)(=O)c3cccc4ccccc34)CC2)cc1OC (stereo not drawn)	n	n	n	n	n	x	0.0971
Cc1ccc(C(=O)COC(=O)CCC(=O)NC2CCCCC2)cc1C	n	n	8.25	n	n	x	n
O=C1CSC(c2ccccn2)N1c1ccccc1 (stereo not drawn)	x	n	4.1	n	n	n	0.0797
O=C(Nc1cc(S(=O)(=O)N2CCOCC2)ccc1N1CCCC1)c1cccnc1Cl	x	x	x	x	x	n	x
COc1ccc(CCNc2ccc(N3C(=O)CC(C)C3=O)cc2[N+](=O)[O-])cc1OC (stereo not drawn)	n	n	x	n	n	n	x
CC12CCC(C(=O)Nc3nccs3)(OC1=O)C2(C)C (stereo not drawn)	x	n	3.05	n	n	n	0.0913
CC(C)(C)OC(=O)N1CCC(c2cc(-c3cccs3)n[nH]2)CC1	n	n	x	n	n	n	x
CN(CC(=O)N1CCCC1)S(=O)(=O)c1ccc2ccccc2c1	n	n	x	n	n	n	x
CCOC(=O)/C=C1\SCC(=O)N1CC(=O)NC12CC3CC(CC(C3)C1)C2	n	n	14	n	n	n	0.0837
Cc1c(C(=O)NC(=S)Nc2ccc(N3CCOCC3)cc2)cccc1[N+](=O)[O-]	n	n	x	n	n	n	x
CC1=CC(C)(C)N=C(NC#N)N1	n	n	n	n	n	n	x
Fc1ccc2c(c1)/C(=N/Nc1ccccn1)CCS2	n	n	x	n	n	n	x
CC/C(=N/Nc1ccccc1Cl)c1cnnc(-c2ccccc2)n1	n	n	n	n	n	n	x
CCOC(=O)c1[nH]c(COC(=O)C2CC(=O)N(Cc3ccccc3)C2)c(C(=O)OCC)c1C (stereo not drawn)	n	n	4.6	n	n	x	n
O=c1n(-c2ccccc2)c(=O)n2n1CC(O)C2	n	n	x	n	n	n	x
C=CCn1c(N2CCCCCC2)nc2c1c(=O)n(C)c(=O)n2C	x	n	n	n	n	n	x
Nc1nc(-c2ccco2)c(-c2ccco2)s1	x	n	13	n	n	n	0.071
COc1ccc(NC(=O)COC(=O)C2CCN(S(=O)(=O)c3cccs3)CC2)cc1	n	n	x	n	n	n	x
COc1ccc(OC)c(NC(=S)NCCN2CCOCC2)c1	n	n	3.9	n	n	n	n
CC(C)COC(=O)c1cc(-c2ccc(/C=N/n3cnnc3)o2)ccc1Cl	n	n	4	n	n	n	0.12
